The source made the active and inactive calls. The calls are words filed in the database; no cut-off is given here.
Columns and labels:
HCT-116 [1] = experiment: Cell cycle arrest in human HCT116 cells assessed as accumulation at sub G1 phase at 2.5 uM after 24 hrs using propidium iodide by fluorescence flow cytometry; assay type: functional
Method in brief: (§1)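 HCT-116 cells incubated 24 h with test agent at […], stained with propidium iodide; DNA content analysed by fluorescence flow cytometry to give percentage of cells per cell-cycle phase. Values are means of at least three independent experiments.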

HCT-116 [2] = experiment: Cell cycle arrest in human HCT116 cells assessed as accumulation at S phase at 1.25 uM after 24 hrs using propidium iodide by fluorescence flow cytometry; assay type: functional; method in brief: as §1
HCT-116 [3] = experiment: Cell cycle arrest in human HCT116 cells assessed as accumulation at G2/M phase at 10 uM after 24 hrs using propidium iodide by fluorescence flow cytometry; assay type: functional; method in brief: as §1
HCT-116 [4] = experiment: Cell cycle arrest in human HCT116 cells assessed as accumulation at G1 phase at 10 uM after 24 hrs using propidium iodide by fluorescence flow cytometry; assay type: functional; method in brief: as §1
HCT-116 [5] = experiment: Cell cycle arrest in human HCT116 cells assessed as accumulation at sub G1 phase at 5 uM after 24 hrs using propidium iodide by fluorescence flow cytometry; assay type: functional; method in brief: as §1
HCT-116 [6] = experiment: Cell cycle arrest in human HCT116 cells assessed as accumulation at S phase at 2.5 uM after 24 hrs using propidium iodide by fluorescence flow cytometry; assay type: functional; method in brief: as §1
HCT-116 [7] = experiment: Cell cycle arrest in human HCT116 cells assessed as accumulation at G1 phase at 1.25 uM after 24 hrs using propidium iodide by fluorescence flow cytometry; assay type: functional; method in brief: as §1
HCT-116 [8] = experiment: Cell cycle arrest in human HCT116 cells assessed as accumulation at S phase at 10 uM after 24 hrs using propidium iodide by fluorescence flow cytometry; assay type: functional; method in brief: as §1
A549 = experiment: Cytotoxicity against human A549 cells assessed as cell growth inhibition after 3 days by MTT assay; assay type: functional, cell-based; conditions: A549, 72 h
Method in brief: (§2)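 Cells grown in RPMI-1640 with 10% FBS, penicillin 100 U/mL and streptomycin, 37 °C, 5% CO2. Exponential-phase cells seeded at 5 × 10⁴–1 × 10⁵ cells/mL, grown overnight, then treated with DMSO-predissolved compounds for 3 days. Medium replaced by MTT for 4 h at 37 °C; formazan dissolved in SDS/DMF/water/acetic acid buffer (pH 4.7); absorbance read at 570 nm. At least three independent experiments.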

HCT-116 [9] = experiment: Cytotoxicity against human HCT116 cells assessed as cell growth inhibition after 3 days by MTT assay; assay type: functional, cell-based; conditions: HCT-116, 72 h; method in brief: as §2
HepG2 = experiment: Cytotoxicity against human HepG2 cells assessed as cell growth inhibition after 3 days by MTT assay; assay type: functional, cell-based; conditions: HepG2, 72 h; method in brief: as §2
HCT-116 [10] = experiment: Cell cycle arrest in human HCT116 cells assessed as accumulation at G1 phase at 5 uM after 24 hrs using propidium iodide by fluorescence flow cytometry; assay type: functional; method in brief: as §1
[11] = target: DNA topoisomerase 2-alpha (Homo sapiens) (UniProt P11388); experiment: Inhibition human topoisomerase 2 kDNA decatenation activity at 200 uM
HCT-116 [12] = experiment: Cell cycle arrest in human HCT116 cells assessed as accumulation at sub G1 phase at 1.25 uM after 24 hrs using propidium iodide by fluorescence flow cytometry; assay type: functional; method in brief: as §1
HCT-116 [13] = experiment: Cell cycle arrest in human HCT116 cells assessed as accumulation at S phase at 5 uM after 24 hrs using propidium iodide by fluorescence flow cytometry; assay type: functional; method in brief: as §1
HCT-116 [14] = experiment: Cell cycle arrest in human HCT116 cells assessed as accumulation at G2/M phase at 2.5 uM after 24 hrs using propidium iodide by fluorescence flow cytometry; assay type: functional; method in brief: as §1
HCT-116 [15] = experiment: Cell cycle arrest in human HCT116 cells assessed as accumulation at G2/M phase at 1.25 uM after 24 hrs using propidium iodide by fluorescence flow cytometry; assay type: functional; method in brief: as §1
HCT-116 [16] = experiment: Cell cycle arrest in human HCT116 cells assessed as accumulation at sub G1 phase at 10 uM after 24 hrs using propidium iodide by fluorescence flow cytometry; assay type: functional; method in brief: as §1
HCT-116 [17] = experiment: Cell cycle arrest in human HCT116 cells assessed as accumulation at G1 phase at 2.5 uM after 24 hrs using propidium iodide by fluorescence flow cytometry; assay type: functional; method in brief: as §1
HCT-116 [18] = experiment: Cell cycle arrest in human HCT116 cells assessed as accumulation at G2/M phase at 5 uM after 24 hrs using propidium iodide by fluorescence flow cytometry; assay type: functional; method in brief: as §1

Chain of DNA topoisomerase 2-alpha (Homo sapiens) (P11388 whole entry): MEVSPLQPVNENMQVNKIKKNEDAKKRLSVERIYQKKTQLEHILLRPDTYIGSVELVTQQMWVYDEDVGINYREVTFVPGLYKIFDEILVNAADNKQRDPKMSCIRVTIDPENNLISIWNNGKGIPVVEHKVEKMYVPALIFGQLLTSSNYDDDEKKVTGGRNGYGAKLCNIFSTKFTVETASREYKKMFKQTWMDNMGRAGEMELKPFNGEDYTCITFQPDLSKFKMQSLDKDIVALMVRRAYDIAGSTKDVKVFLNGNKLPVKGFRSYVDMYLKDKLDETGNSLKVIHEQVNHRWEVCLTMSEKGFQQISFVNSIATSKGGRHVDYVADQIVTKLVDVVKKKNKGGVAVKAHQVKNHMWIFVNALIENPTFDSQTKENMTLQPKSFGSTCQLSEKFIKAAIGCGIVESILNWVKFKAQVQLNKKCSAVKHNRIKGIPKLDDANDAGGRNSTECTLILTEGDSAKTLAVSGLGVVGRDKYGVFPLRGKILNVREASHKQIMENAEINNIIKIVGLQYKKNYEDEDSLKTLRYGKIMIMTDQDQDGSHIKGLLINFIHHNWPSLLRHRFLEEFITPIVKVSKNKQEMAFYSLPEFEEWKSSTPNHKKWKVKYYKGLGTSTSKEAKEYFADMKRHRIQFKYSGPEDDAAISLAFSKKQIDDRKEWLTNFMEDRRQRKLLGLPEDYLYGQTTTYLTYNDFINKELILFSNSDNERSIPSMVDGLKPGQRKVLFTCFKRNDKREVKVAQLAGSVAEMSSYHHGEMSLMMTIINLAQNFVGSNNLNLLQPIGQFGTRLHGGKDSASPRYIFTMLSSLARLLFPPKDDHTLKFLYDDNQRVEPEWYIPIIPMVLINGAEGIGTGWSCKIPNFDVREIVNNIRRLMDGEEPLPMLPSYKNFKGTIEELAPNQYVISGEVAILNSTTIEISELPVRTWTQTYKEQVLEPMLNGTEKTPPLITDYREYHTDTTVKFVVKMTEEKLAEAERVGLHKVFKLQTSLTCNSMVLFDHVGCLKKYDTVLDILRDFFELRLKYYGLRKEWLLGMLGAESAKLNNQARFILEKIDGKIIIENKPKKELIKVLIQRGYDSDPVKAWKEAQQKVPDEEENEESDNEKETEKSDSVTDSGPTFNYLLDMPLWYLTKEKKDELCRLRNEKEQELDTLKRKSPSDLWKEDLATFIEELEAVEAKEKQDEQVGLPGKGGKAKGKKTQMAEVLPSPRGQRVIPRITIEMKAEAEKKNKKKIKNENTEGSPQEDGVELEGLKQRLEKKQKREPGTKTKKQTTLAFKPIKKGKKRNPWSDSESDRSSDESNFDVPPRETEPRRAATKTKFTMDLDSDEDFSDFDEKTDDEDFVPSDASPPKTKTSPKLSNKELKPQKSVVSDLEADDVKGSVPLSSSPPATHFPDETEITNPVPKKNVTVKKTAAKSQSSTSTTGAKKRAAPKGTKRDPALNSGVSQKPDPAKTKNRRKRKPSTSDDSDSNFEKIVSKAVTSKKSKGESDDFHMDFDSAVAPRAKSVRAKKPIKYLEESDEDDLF

Row | Structure (SMILES) | IC50 (A549) [µM] | IC50 (HCT-116 [9]) [µM] | IC50 (HepG2) [µM] | also measured
1 | COc1cc([C@@H]2c3cc4c(cc3[C@@H](NC(=S)NC(=O)c3ccccc3)[C@H]3COC(=O)[C@H]23)OCO4)cc(OC)c1O | 9.8 | 6.3 | 6.1 | Activity (HCT-116 [1]): 0%; Activity (HCT-116 [2]): 8.74%; Activity (HCT-116 [3]): 96.45%; Activity (HCT-116 [4]): 3.55%; Activity (HCT-116 [5]): 0%; Activity (HCT-116 [6]): 5.09%; Activity (HCT-116 [7]): 48.6%; Activity (HCT-116 [8]): 0%; Activity (HCT-116 [10]): 4.23%; inhibition [11]: Active; Activity (HCT-116 [12]): 0%; Activity (HCT-116 [13]): 0%; Activity (HCT-116 [14]): 93.11%; Activity (HCT-116 [15]): 42.66%; Activity (HCT-116 [16]): 0%; Activity (HCT-116 [17]): 1.8%; Activity (HCT-116 [18]): 95.77%
2 | COc1cc([C@@H]2c3cc4c(cc3[C@@H](NC(=S)NC(=O)c3ccccc3Cl)[C@H]3COC(=O)[C@H]23)OCO4)cc(OC)c1O | 10.3 | 7.7 | 7.7 | 
3 | COc1cc([C@@H]2c3cc4c(cc3[C@@H](NC(=S)NC(=O)c3ccccc3Br)[C@H]3COC(=O)[C@H]23)OCO4)cc(OC)c1O | 11.4 | 6.2 | 5.1 | 
4 | COc1cc([C@@H]2c3cc4c(cc3[C@@H](NC(=S)NC(=O)c3cccc(Cl)c3)[C@H]3COC(=O)[C@H]23)OCO4)cc(OC)c1O | 17.9 | 6.8 | 7.6 | 
5 | COc1cc([C@@H]2c3cc4c(cc3[C@@H](NC(=S)NC(=O)c3ccc(C)cc3)[C@H]3COC(=O)[C@H]23)OCO4)cc(OC)c1O | 11.3 | 6.8 | 3 | 
6 | COc1cc([C@@H]2c3cc4c(cc3[C@@H](NC(=S)NC(=O)c3ccc(F)cc3)[C@H]3COC(=O)[C@H]23)OCO4)cc(OC)c1O | 10.8 | 6.8 | 8.3 | 
7 | COc1cc([C@@H]2c3cc4c(cc3[C@@H](O[C@@H]3O[C@@H]5CO[C@@H](C)O[C@H]5[C@H](O)[C@H]3O)[C@H]3COC(=O)[C@H]23)OCO4)cc(OC)c1O [ETOPOSIDE] | 21.4 | 13.5 | 4.9 | 
8 | COc1cc([C@@H]2c3cc4c(cc3[C@@H](NC(=S)NC(=O)c3ccc(Cl)cc3)[C@H]3COC(=O)[C@H]23)OCO4)cc(OC)c1O | 11.5 | 7.2 | 7.6 | 
9 | COc1cc([C@@H]2c3cc4c(cc3[C@@H](NC(=S)NC(=O)c3cccc5ccccc35)[C@H]3COC(=O)[C@H]23)OCO4)cc(OC)c1O | 6 | 2.2 | 18.7 | inhibition [11]: Active
10 | COc1cc([C@@H]2c3cc4c(cc3[C@@H](NC(=S)NC(=O)c3cccc(C)c3)[C@H]3COC(=O)[C@H]23)OCO4)cc(OC)c1O | 13.3 | 5.5 | 4.6 | 
11 | COc1cc([C@@H]2c3cc4c(cc3[C@@H](NC(=S)NC(=O)c3ccccc3C)[C@H]3COC(=O)[C@H]23)OCO4)cc(OC)c1O | 12.2 | 4.7 | 5.2 | 
12 | COc1cc([C@@H]2c3cc4c(cc3[C@@H](N)[C@H]3COC(=O)[C@H]23)OCO4)cc(OC)c1O | 5.2 | 2.1 | 1.5 | 
13 | COc1cc([C@@H]2c3cc4c(cc3[C@@H](NC(=S)NC(=O)c3ccccc3I)[C@H]3COC(=O)[C@H]23)OCO4)cc(OC)c1O | 15.1 | 6.7 | 6.7 | inhibition [11]: Active

— ChEMBL document CHEMBL1687881, “Synthesis and evaluation of aroylthiourea derivatives of 4-β-amino-4'-O-demethyl-4-desoxypodophyllotoxin as novel topoisomerase II inhibitors” (Eur J Med Chem, 2011)
